Results taken from ChEMBL document CHEMBL4251752, “Integrated Strategy for Lead Optimization Based on Fragment Growing: The Diversity-Oriented-Target-Focused-Synthesis Approach” (J Med Chem, 2018).

How the values were obtained:
[1] = target: T1, Bromodomain-containing protein 4 (Homo sapiens, UniProt O60885); experiment: Inhibition of TEV cleavage site-fused-GST tagged BRD4(BD1) (unknown origin) using SGRGK(Ac)CGK(Ac)-GLGK(Ac)GGAK(Ac)RHRKVG-peptide after 3 hrs by HTRF assay
Outline: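 GST-BRD4(BD1) purified on glutathione resin and by size exclusion; tetra-acetylated H4 peptide as ligand. Buffer 50 mM HEPES pH 7.5, 400 mM KF, 0.1% BSA, 0.5% DMSO final; 3 h at room temperature.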

[2] = target: T1, Bromodomain-containing protein 4; experiment: Binding affinity to TEV cleavage site-fused-His-tagged BRD4(BD1) (unknown origin) by isothermal-titration calorimetry
Outline: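 BRD4(BD1) with His-tag cleaved by TEV, DTT removed, dialysed into 10 mM HEPES pH 7.5, 150 mM NaCl; compounds diluted in the final dialysate. Reverse titration (protein in syringe, ligand in cell), 13 injections at 15 or 25 °C, in triplicate. Data fitted to a one-site model for KD and ΔH; ΔG and TΔS derived from these.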

[3] = target: T1, Bromodomain-containing protein 4; experiment: Binding affinity to TEV cleavage site-fused-His-tagged BRD4(BD1) (unknown origin) assessed as change in melting temperature at 10 uM by RT-PCR based thermal shift assay
Outline: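 His-tag removed by TEV cleavage before use; protein 2 μM final, compound 10 μM final (0.1% or 0.5% DMSO), thermal shift dye 1:1000, in 10 mM HEPES pH 7.5, 500 mM NaCl. After 1 min equilibration at 25 °C, heated 25–70 °C in 0.5 °C steps (25 s each); Tm from fluorescence melt curves, run in triplicate; ΔTm reported.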

| Structure (SMILES) | IC50 [1] | Kd [2] | ΔTm [3] |
| --- | --- | --- | --- |
| CCn1cnc2c1c(=O)[nH]c(=O)n2Cc1ccc(CNS(=O)(=O)c2ccc(OC)cc2)cc1 | 794 nM | 540 nM | 2.63 °C |
| CCn1cnc2c1c(=O)[nH]c(=O)n2Cc1ccc(CNS(=O)(=O)c2ccc3c(c2)n(C)c(=O)n3C)cc1 | 794 nM | 860 nM | 2.13 °C |
| CCn1cnc2c1c(=O)[nH]c(=O)n2Cc1ccc(CNS(=O)(=O)c2cnn(-c3ccccc3)c2)cc1 | 501 nM | 410 nM | 3.38 °C |
| CCn1cnc2c1c(=O)[nH]c(=O)n2Cc1ccc(CNS(=O)(=O)c2ccc(OCc3ccccc3)cc2)cc1 | 631 nM | 590 nM | 3.5 °C |
| CCn1cnc2c1c(=O)[nH]c(=O)n2Cc1ccc(CNS(=O)(=O)c2ccc3c(c2)CCC(=O)N3)cc1 | 398 nM | 310 nM | 3 °C |
| CCn1cnc2c1c(=O)[nH]c(=O)n2Cc1ccc(CNS(=O)(=O)CCc2ccccc2)cc1 | 1580 nM |  |  |
| CCn1cnc2c1c(=O)[nH]c(=O)n2Cc1ccc(CNS(=O)(=O)c2cccc(-c3ccccc3)c2)cc1 | 501 nM | 890 nM | 3.25 °C |
| CCn1cnc2c1c(=O)[nH]c(=O)n2Cc1ccc(CNS(=O)(=O)c2ccc(C)cc2)cc1 | 631 nM | 770 nM | 3 °C |
| CCn1cnc2c1c(=O)[nH]c(=O)n2Cc1ccc(CNS(=O)(=O)c2cc(-c3ccno3)ccc2C)cc1 | 1260 nM |  |  |
| CCn1cnc2c1c(=O)[nH]c(=O)n2Cc1ccc(CNS(=O)(=O)c2ccc3oncc3c2)cc1 | 2000 nM |  |  |

Continued, values first:

| IC50 [1] | Kd [2] | ΔTm [3] | Structure (SMILES) |
| --- | --- | --- | --- |
| 25100 nM |  |  | CCn1cnc2c1c(=O)[nH]c(=O)n2Cc1ccc(CN)cc1 |
| 316 nM | 360 nM | 3.13 °C | CCn1cnc2c1c(=O)[nH]c(=O)n2Cc1ccc(CNS(=O)(=O)c2ccc(Oc3ccccc3)cc2)cc1 |
| 398 nM |  | 1.5 °C | CCn1cnc2c1c(=O)[nH]c(=O)n2Cc1ccc(CNS(=O)(=O)c2ccc(-c3ccccc3)cc2)cc1 |
| 5010 nM |  |  | CCn1cnc2c1c(=O)[nH]c(=O)n2Cc1ccc(CNS(=O)(=O)CCN2CCOCC2)cc1 |
|  | 190 nM | 3.88 °C | CCn1cnc2c1c(=O)[nH]c(=O)n2Cc1ccc(CNS(=O)(=O)c2ccc3c(c2)CCCC(=O)N3)cc1 |
